pIC50: −log10 of the molar value. Each block holds one compound with its values, some of them ahead of it.
How the values were obtained:
[1] = biological target: Mitogen-activated protein kinase 10 (Rattus norvegicus, UniProt P49187); experiment: Inhibition of rat c-Jun N-terminal kinase 3
Jurkat = experiment: Ability to inhibit IL-2 production induced with phorbol-12, myristate-13 acetate and ionomycin in Jurkat T cell at the concentration of 10 uM; type: functional; conditions: Homo sapiens
Summary of the method: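 Jurkat human T cell leukemia cells in RPMI 1640 with 10% heat-inactivated FCS, plated at 2 × 10⁵ cells/well. Compounds added in 0.1% DMSO and preincubated 30 min at 37 °C. Cells then stimulated with PMA + ionomycin (0.1 and 1 µM final) for 24 h at 37 °C. IL-2 in the supernatant measured by sandwich ELISA against a recombinant human IL-2 standard.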

[2] = biological target: Protein kinase C alpha type (Homo sapiens, UniProt P17252); experiment: Inhibition of protein kinase C alpha
[3] = Inhibition of PI3k-gamma
[4] = biological target: Proto-oncogene tyrosine-protein kinase Src (Homo sapiens, UniProt P12931); experiment: Inhibition of c-SRC tyrosine kinase
[5] = Inhibition of p56 lck tyrosine kinase
[6] = biological target: Tyrosine-protein kinase Blk (Homo sapiens, UniProt P51451); experiment: Inhibition of BLK; Range is 5-10
[7] = biological target: Serine/threonine-protein kinase Sgk1 (Homo sapiens, UniProt O00141); experiment: Inhibition of SGK; Range is 5-10
Sequence of Serine/threonine-protein kinase Sgk1 (O00141 whole entry): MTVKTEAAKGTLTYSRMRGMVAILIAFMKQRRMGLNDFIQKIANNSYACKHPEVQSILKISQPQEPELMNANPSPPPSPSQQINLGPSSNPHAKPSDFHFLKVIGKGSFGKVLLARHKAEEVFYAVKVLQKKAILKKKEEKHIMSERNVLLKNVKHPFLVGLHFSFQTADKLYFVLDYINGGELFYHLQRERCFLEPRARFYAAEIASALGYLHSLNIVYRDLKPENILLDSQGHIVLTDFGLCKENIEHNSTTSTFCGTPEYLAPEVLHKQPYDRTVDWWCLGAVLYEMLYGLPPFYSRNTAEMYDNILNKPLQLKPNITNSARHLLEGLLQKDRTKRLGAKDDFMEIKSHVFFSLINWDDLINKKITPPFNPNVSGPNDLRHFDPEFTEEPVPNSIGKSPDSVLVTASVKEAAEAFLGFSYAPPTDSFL

[8] = biological target: Dual specificity mitogen-activated protein kinase kinase 6 (Homo sapiens, UniProt P52564); experiment: Inhibition of Mitogen activated protein kinase 6; Range is 5-10
Sequence of Dual specificity mitogen-activated protein kinase kinase 6 (P52564 whole entry): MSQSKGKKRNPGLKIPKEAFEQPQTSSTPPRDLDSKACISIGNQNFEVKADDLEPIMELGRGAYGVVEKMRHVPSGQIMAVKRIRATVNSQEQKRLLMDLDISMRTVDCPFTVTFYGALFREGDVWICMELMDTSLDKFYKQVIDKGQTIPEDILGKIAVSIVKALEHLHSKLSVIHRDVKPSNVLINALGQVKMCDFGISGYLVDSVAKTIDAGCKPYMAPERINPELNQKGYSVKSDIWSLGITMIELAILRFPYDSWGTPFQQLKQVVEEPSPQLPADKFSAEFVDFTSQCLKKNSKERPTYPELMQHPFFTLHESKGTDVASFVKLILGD

[9] = biological target: Dual specificity mitogen-activated protein kinase kinase 7 (Homo sapiens, UniProt O14733); experiment: Inhibition of mitogen activated protein kinase kinase 7 beta
[10] = biological target: MAP kinase-activated protein kinase 5 (Homo sapiens, UniProt Q8IW41); experiment: Inhibition of protein kinase PRAK
[11] = biological target: RAC-alpha serine/threonine-protein kinase (Homo sapiens, UniProt P31749); experiment: Inhibition of AKT kinase
[12] = biological target: Serine/threonine-protein kinase Chk1 (Homo sapiens, UniProt O14757); experiment: Inhibition of CHK1 kinase
Sequence of Serine/threonine-protein kinase Chk1 (O14757 whole entry): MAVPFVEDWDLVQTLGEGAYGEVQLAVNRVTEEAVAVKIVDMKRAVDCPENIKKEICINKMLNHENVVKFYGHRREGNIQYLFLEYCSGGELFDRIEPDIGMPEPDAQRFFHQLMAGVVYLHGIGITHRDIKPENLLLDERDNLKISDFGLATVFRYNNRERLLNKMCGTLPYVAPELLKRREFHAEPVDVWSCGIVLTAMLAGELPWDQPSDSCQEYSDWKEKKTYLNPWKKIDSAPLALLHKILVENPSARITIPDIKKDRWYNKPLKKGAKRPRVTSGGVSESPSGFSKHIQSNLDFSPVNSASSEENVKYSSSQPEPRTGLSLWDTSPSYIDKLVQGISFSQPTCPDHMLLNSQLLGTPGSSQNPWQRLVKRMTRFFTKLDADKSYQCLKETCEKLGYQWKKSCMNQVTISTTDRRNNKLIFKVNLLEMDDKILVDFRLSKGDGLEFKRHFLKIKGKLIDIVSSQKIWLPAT

[13] = biological target: Mitogen-activated protein kinase 3 (Homo sapiens, UniProt P27361); experiment: Inhibition of ERK1 kinase
[14] = biological target: Inhibitor of nuclear factor kappa-B kinase subunit beta (Homo sapiens, UniProt O14920); experiment: Inhibition of IKKB kinase
[15] = biological target: 3-phosphoinositide-dependent protein kinase 1 (Homo sapiens, UniProt O15530); experiment: Inhibitory concentration against PDK 1
[16] = biological target: Dual specificity mitogen-activated protein kinase kinase 4 (Homo sapiens, UniProt P45985); experiment: Inhibition of Mitogen activated protein kinase kinase 4
Sequence of Dual specificity mitogen-activated protein kinase kinase 4 (P45985 whole entry): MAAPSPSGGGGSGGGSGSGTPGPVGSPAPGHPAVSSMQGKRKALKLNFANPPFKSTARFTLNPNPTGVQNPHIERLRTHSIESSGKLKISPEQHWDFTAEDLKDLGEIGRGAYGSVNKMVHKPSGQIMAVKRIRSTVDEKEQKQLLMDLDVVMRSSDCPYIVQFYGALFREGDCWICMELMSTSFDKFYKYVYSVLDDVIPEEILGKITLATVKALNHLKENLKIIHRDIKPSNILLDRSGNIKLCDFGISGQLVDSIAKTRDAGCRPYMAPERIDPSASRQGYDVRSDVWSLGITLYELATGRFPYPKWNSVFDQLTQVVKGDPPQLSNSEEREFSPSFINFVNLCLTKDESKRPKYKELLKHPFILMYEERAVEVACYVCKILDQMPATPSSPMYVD

[17] = biological target: Dual specificity mitogen-activated protein kinase kinase 1 (Homo sapiens, UniProt Q02750); experiment: Inhibition of mitogen activated protein kinase kinase 1 (MEK1)
[18] = biological target: Cyclin-dependent kinase 2/cyclin A (Homo sapiens, UniProt P24941); experiment: Inhibition of CDK2/cyclin A; type: protein-complex assay
[19] = biological target: Mitogen-activated protein kinase 8 (Homo sapiens, UniProt P45983); experiment: Inhibition of c-Jun N-Terminal kinase 1
[20] = biological target: Mitogen-activated protein kinase 9 (Homo sapiens, UniProt P45984); experiment: Inhibitory concentration against c-Jun N-Terminal kinase 2
[21] = biological target: RAF proto-oncogene serine/threonine-protein kinase (Homo sapiens, UniProt P04049); experiment: Inhibition of RAF proto-oncogene serine/threonine protein kinase
[22] = biological target: Ribosomal protein S6 kinase alpha-5 (Homo sapiens, UniProt O75582); experiment: Inhibition of MSK-1 kinase; Range is 5-10
[23] = biological target: Rho-associated protein kinase 2 (Homo sapiens, UniProt O75116); experiment: Inhibition of protein kinase ROCK2; Range is 5-10
Sequence of Rho-associated protein kinase 2 (O75116 whole entry): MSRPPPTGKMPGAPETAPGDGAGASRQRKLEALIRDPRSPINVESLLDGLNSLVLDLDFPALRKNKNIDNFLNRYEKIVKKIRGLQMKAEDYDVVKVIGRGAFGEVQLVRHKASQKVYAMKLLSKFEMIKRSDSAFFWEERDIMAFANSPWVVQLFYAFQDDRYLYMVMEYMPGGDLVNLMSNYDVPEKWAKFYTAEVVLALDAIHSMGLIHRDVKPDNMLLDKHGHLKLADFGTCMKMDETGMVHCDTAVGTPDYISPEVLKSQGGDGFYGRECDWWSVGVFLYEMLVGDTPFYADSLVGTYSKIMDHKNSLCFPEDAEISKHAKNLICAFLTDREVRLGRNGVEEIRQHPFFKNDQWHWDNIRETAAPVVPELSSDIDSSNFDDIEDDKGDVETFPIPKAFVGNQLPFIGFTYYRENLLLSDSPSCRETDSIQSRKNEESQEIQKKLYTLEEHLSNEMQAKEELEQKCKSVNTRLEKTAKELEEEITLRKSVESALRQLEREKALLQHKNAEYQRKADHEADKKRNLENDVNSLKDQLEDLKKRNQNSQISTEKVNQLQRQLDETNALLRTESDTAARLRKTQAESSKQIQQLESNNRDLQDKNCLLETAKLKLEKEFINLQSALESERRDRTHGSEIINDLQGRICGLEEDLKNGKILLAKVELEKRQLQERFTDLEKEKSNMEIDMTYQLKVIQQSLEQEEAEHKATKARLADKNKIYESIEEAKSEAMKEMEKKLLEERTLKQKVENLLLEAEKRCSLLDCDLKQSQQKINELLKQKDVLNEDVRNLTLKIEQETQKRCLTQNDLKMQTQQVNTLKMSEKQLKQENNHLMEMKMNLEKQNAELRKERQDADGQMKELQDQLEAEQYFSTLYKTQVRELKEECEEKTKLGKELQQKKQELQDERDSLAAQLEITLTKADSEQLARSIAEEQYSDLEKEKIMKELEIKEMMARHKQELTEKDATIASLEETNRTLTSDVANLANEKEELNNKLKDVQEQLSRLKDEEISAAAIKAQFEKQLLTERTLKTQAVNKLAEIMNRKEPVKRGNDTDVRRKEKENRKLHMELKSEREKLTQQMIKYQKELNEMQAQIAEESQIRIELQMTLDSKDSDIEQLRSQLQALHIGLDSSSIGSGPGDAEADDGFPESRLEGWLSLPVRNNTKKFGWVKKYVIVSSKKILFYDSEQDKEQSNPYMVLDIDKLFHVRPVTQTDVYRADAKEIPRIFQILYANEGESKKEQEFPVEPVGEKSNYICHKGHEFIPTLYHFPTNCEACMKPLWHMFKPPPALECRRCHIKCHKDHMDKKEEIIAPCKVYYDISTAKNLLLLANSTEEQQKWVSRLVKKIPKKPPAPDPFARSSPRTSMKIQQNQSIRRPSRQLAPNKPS

Mus musculus = experiment: Dose administered orally to decrease TNF alpha plasma level in mice; type: functional; conditions: po
Summary of the method: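 Groups of six mice. LPS endotoxin (O111:B4, 0.3 mg/kg) given i.p. 15 min later. Plasma TNF-α measured by ELISA in heparinized blood collected by decapitation. Data given as mean ± SEM, analysed by one-way ANOVA with Dunnett's t-test.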

[24] = Oral bioavailability in rat; type: ADME, organism-based; conditions: in vivo, read-out: Bioavailabiility
[25] = biological target: MAP kinase-activated protein kinase 2 (Homo sapiens, UniProt P49137); experiment: Inhibition of MAP kinase-activated protein kinase 2
Sequence of MAP kinase-activated protein kinase 2 (P49137 whole entry): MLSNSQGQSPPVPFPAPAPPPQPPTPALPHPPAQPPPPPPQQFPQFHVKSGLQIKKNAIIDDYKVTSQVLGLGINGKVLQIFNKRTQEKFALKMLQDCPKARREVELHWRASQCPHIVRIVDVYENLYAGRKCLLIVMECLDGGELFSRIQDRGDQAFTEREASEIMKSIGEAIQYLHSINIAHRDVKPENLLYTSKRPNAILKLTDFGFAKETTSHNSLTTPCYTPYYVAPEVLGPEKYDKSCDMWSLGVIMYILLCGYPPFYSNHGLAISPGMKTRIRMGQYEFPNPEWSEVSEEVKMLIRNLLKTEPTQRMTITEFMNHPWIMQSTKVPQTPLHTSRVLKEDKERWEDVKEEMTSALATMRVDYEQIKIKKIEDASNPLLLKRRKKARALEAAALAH

[26] = biological target: Ribosomal protein S6 kinase (P70S6K) (Homo sapiens, UniProt P23443+Q9UBS0); experiment: Inhibition of p70S6K; type: protein-complex assay
[27] = biological target: Mitogen-activated protein kinase 14 (Homo sapiens, UniProt Q16539); experiment: Inhibition of MAP kinase p38 alpha
Sequence of Mitogen-activated protein kinase 14 (Q16539 whole entry): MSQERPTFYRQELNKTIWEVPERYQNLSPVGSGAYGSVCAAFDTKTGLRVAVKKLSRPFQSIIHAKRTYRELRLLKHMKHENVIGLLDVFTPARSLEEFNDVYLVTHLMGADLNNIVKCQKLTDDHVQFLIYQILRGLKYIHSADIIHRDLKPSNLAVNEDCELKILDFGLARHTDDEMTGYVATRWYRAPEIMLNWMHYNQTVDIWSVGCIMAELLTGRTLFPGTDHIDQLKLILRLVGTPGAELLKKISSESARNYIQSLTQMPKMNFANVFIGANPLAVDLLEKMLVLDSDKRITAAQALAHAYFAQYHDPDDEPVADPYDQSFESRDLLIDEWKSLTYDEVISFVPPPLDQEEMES

Sequence of Mitogen-activated protein kinase 10 (P49187 whole entry): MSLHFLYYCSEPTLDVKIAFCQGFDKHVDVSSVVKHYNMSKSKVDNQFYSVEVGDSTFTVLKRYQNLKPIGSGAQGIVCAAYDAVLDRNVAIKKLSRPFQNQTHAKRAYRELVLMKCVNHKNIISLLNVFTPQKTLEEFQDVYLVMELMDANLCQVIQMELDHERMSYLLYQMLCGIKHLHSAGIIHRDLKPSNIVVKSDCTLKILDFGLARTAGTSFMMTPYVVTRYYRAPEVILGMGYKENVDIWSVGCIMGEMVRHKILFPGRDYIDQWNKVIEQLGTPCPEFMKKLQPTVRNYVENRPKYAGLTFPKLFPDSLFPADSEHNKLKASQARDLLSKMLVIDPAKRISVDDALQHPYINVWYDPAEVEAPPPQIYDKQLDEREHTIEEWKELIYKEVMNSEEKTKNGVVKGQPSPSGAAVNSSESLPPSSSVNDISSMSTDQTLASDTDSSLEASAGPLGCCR

SMILES: N#C/C(=C1/Nc2ccccc2S1)c1ccnc(NCCc2cccc(F)c2)n1
pIC50 [1]: 5.74

SMILES: CN1CCN(c2nccc(/C(C#N)=C3\Nc4ccccc4S3)n2)CC1
pIC50 [1]: 5.17

SMILES: N#C/C(=C1/Nc2ccccc2S1)c1ccnc(N2CCNCC2)n1
pIC50 [1]: 5.18

SMILES: N#C/C(=C1/Nc2ccccc2S1)c1ccnc(NCCn2ccc3ccccc32)n1
pIC50 [1]: 6.34

SMILES: COc1ccc(CCNc2nccc(/C(C#N)=C3\Nc4ccccc4S3)n2)cc1
pIC50 [1]: 5.51

SMILES: N#C/C(=C1/Nc2ccccc2S1)c1ccnc(NCc2ccccc2)n1
pIC50 [1]: 5.19

SMILES: CN1CCN(CCCNc2nccc(/C(C#N)=C3\Nc4ccccc4S3)n2)CC1
inhibition at 10 µM (Jurkat): 83%

SMILES: N#C/C(=C1/Nc2ccccc2S1)c1ccnc(NCCCN2CCOCC2)n1
pIC50 [1]: 6.39

SMILES: CCCNc1nccc(/C(C#N)=C2\Nc3ccccc3S2)n1
pIC50 [1]: < 5.30

SMILES: N#C/C(=C1/Nc2ccccc2S1)c1ccnc(NCCc2cccnc2)n1.O=C(O)C(F)(F)F.O=C(O)C(F)(F)F
pIC50 [2]: < 5.00
pIC50 [3]: < 5.00
pIC50 [4]: 5.96
pIC50 [5]: < 5.00
pIC50 [6]: 5.00
pIC50 [7]: 5.00
pIC50 [8]: 5.00
pIC50 [9]: < 5.00
pIC50 [10]: < 5.00
pIC50 [11]: < 5.00
pIC50 [12]: < 5.00
pIC50 [13]: < 5.00
pIC50 [14]: < 5.00
pIC50 [15]: < 5.00
pIC50 [16]: < 5.00
pIC50 [17]: < 5.00
pIC50 [18]: 5.85
pIC50 [19]: 6.82
pIC50 [20]: 6.66
pIC50 [21]: 5.92
pIC50 [22]: 5.00
pIC50 [23]: 5.00
ED50 (Mus musculus): 3 mg/kg
inhibition at 10 µM (Jurkat): 90%
bioavailability [24]: 38%
pIC50 [25]: < 5.00
pIC50 [26]: < 5.00
pIC50 [27]: 5.32

SMILES: N#C/C(=C1/Nc2ccccc2S1)c1ccnc(NCCN2CCCCC2)n1
pIC50 [1]: 5.43

SMILES: Cn1cncc1CCNc1nccc(/C(C#N)=C2\Nc3ccccc3S2)n1
inhibition at 10 µM (Jurkat): 100%

SMILES: N#C/C(=C1/Nc2ccccc2S1)c1ccnc(NCCCN)n1
pIC50 [1]: 6.15

SMILES: CNc1nccc(/C(C#N)=C2\Nc3ccccc3S2)n1
pIC50 [1]: 6.02

SMILES: N#C/C(=C1/Nc2ccccc2S1)c1ccnc(NCc2nn[nH]n2)n1
pIC50 [1]: < 5.30

SMILES: Cn1cnc(CCNc2nccc(/C(C#N)=C3\Nc4ccccc4S3)n2)c1
pIC50 [1]: 7.19

SMILES: N#C/C(=C1/Nc2ccccc2S1)c1cccc(Cl)n1
pIC50 [1]: < 5.30

SMILES: N#C/C(=C1/Nc2ccccc2S1)c1ccnc(NCCN)n1
pIC50 [1]: 5.83

SMILES: N#C/C(=C1/Nc2cc(C(F)(F)F)ccc2S1)c1ccnc(Cl)n1
pIC50 [1]: 6.00

SMILES: N#C/C(=C1/Nc2ccccc2S1)c1ccnc(NCCc2cccc(Cl)c2)n1
pIC50 [1]: < 5.30

SMILES: N#C/C(=C1/Nc2ccccc2S1)c1ccnc(NCCc2ccccn2)n1
pIC50 [1]: 6.60
inhibition at 10 µM (Jurkat): 60%

SMILES: CN1/C(=C(/C#N)c2ccnc(Cl)n2)Sc2ccccc21
pIC50 [1]: < 5.30

SMILES: N#C/C(=C1/Nc2ccccc2S1)c1ccnc(NCCc2ccccc2F)n1
pIC50 [1]: 6.56
inhibition at 10 µM (Jurkat): 90%

SMILES: N#C/C(=C1/Nc2ccccc2S1)c1ccnc(NCCn2cncn2)n1
pIC50 [1]: 6.40

SMILES: N#C/C(=C1/Nc2ccccc2S1)c1ccnc(NCCCn2ccnc2)n1
pIC50 [1]: 6.83
inhibition at 10 µM (Jurkat): 31%

SMILES: N#C/C(=C1/Nc2ccccc2S1)c1ccnc(NCc2cccnc2)n1
pIC50 [1]: 6.47
inhibition at 10 µM (Jurkat): 95%

SMILES: N#C/C(=C1/Nc2ccccc2S1)c1ccnc(NCCc2ccc(F)cc2)n1
pIC50 [1]: < 5.30
inhibition at 10 µM (Jurkat): 0%

SMILES: N#C/C(=C1/Nc2ccccc2S1)c1ccnc(NCCc2ccc(O)cc2)n1
pIC50 [1]: 5.46

SMILES: N#C/C(=C1/Nc2ccccc2S1)c1ccnc(NCCCn2cccn2)n1
pIC50 [1]: 6.23

SMILES: N#C/C(=C1/Nc2ccccc2S1)c1ccnc(N)n1
pIC50 [1]: 5.12

SMILES: N#C/C(=C1/Nc2ccccc2S1)c1ccnc(NN)n1
pIC50 [1]: 6.30

The next lines start with results.

pIC50 [1]: 5.03
SMILES: CN(C)c1nccc(/C(C#N)=C2\Nc3ccccc3S2)n1

pIC50 [1]: 6.47
SMILES: N#C/C(=C1/Nc2ccccc2S1)c1ccnc(NCc2ccncc2)n1

pIC50 [1]: < 5.30
SMILES: Cc1ccc(CCNc2nccc(/C(C#N)=C3\Nc4ccccc4S3)n2)cc1

pIC50 [1]: < 5.30
SMILES: N#CC(=C1Nc2ccccc2N1)c1nc(Cl)ncc1Br

pIC50 [1]: < 5.30
SMILES: N#C/C(=C1/Nc2ccccc2S1)c1ccnc(NCCc2ccccc2)n1

pIC50 [1]: 6.09
SMILES: COCCNc1nccc(/C(C#N)=C2\Nc3ccccc3S2)n1

pIC50 [1]: 6.19
SMILES: N#C/C(=C1/Nc2ccccc2S1)c1ccnc(NCc2ccccn2)n1

pIC50 [1]: 6.46
SMILES: N#C/C(=C1/Nc2ccccc2S1)c1cc(Br)nc(Cl)n1

pIC50 [1]: 6.60
SMILES: N#C/C(=C1/Nc2ccccc2S1)c1ccnc(Cl)n1
inhibition at 10 µM (Jurkat): 90%

pIC50 [1]: < 5.30
SMILES: CCO/C(O)=C(\c1ccnc(Cl)n1)c1nc2ccccc2s1

pIC50 [1]: 5.89
SMILES: CN(C)CCNc1nccc(/C(C#N)=C2\Nc3ccccc3S2)n1

pIC50 [1]: 5.78
SMILES: CN(C)CCCNc1nccc(/C(C#N)=C2\Nc3ccccc3S2)n1

pIC50 [1]: 6.18
SMILES: N#C/C(=C1/Nc2ccccc2S1)c1ccnc(NCCCO)n1

pIC50 [1]: 5.54
SMILES: N#C/C(=C1/Nc2ccccc2S1)c1ccnc(N2CCOCC2)n1

pIC50 [1]: 5.87
SMILES: CCCN(CCCNc1nccc(/C(C#N)=C2\Nc3ccccc3S2)n1)C(=O)CC

pIC50 [1]: 6.22
SMILES: N#C/C(=C1/Nc2ccccc2S1)c1ccnc(NCCc2ccc([N+](=O)[O-])cc2)n1

pIC50 [1]: 5.88
SMILES: CNCCCN(C)c1nccc(/C(C#N)=C2\Nc3ccccc3S2)n1

pIC50 [1]: < 5.30
SMILES: N#C/C(=C1/Nc2ccccc2S1)c1ccnc(NCCc2ccc(Br)cc2)n1

pIC50 [1]: 5.14
SMILES: COC1CCN(c2nccc(/C(C#N)=C3\Nc4ccccc4S3)n2)CC1

pIC50 [1]: 7.10
SMILES: N#C/C(=C1/Nc2ccccc2S1)c1ccnc(NCCc2c[nH]cn2)n1
inhibition at 10 µM (Jurkat): 80%

pIC50 [1]: < 5.30
SMILES: CCCN(CCC)c1nccc(/C(C#N)=C2\Nc3ccccc3S2)n1

pIC50 [1]: < 5.30
SMILES: N#C/C(=C1/Nc2ccccc2S1)c1ccnc(NCCc2ccc(Cl)c(Cl)c2)n1

pIC50 [1]: 7.10
SMILES: N#C/C(=C1/Nc2ccccc2S1)c1ccnc(NCCc2ccc(N)cc2)n1
inhibition at 10 µM (Jurkat): 80%

pIC50 [1]: < 5.30
SMILES: Cc1cc(/C(C#N)=C2\Nc3ccccc3S2)nc(Cl)n1

pIC50 [1]: 6.12
SMILES: N#C/C(=C1/Nc2ccccc2S1)c1ccnc(NCCN2CCOCC2)n1

pIC50 [1]: 7.39
SMILES: N#C/C(=C1/Nc2ccccc2S1)c1ccnc(NCCc2ccc(S(N)(=O)=O)cc2)n1

pIC50 [1]: < 5.30
SMILES: N#C/C(=C1/Nc2ccccc2S1)c1ccncn1

pIC50 [1]: 6.29
SMILES: N#C/C(=C1/Nc2ccccc2S1)c1ccnc(NCCO)n1

Reference: ChEMBL document CHEMBL1140315, “Design and synthesis of the first generation of novel potent, selective, and in vivo active (benzothiazol-2-yl)acetonitrile inhibitors of the c-Jun N-terminal kinase” (J Med Chem, 2005)
